From ChEMBL document CHEMBL1147081, “Structure of the deacetylase LpxC bound to the antibiotic CHIR-090: Time-dependent inhibition and specificity in ligand binding” (Proc Natl Acad Sci U S A, 2007)

Tests used:
[1] = molecular target: UDP-3-O-acyl-N-acetylglucosamine deacetylase (Escherichia coli K-12, UniProt P0A725, G210S/Q202W); experiment: Inhibition of Escherichia coli LpxC Q202W/G210S mutant
[2] = molecular target: T1, UDP-3-O-acyl-N-acetylglucosamine deacetylase (Escherichia coli K-12, UniProt P0A725); experiment: Inhibition of Escherichia coli LpxC
T1 sequence (P0A725 whole entry): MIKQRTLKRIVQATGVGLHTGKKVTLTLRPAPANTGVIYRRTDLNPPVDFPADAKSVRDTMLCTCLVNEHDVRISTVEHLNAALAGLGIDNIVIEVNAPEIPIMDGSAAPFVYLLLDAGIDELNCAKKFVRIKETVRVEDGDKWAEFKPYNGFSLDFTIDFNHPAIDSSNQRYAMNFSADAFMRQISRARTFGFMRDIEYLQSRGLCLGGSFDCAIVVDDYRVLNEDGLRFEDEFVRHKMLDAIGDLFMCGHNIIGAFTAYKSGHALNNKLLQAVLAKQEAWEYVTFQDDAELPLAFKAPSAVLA

[3] = Inhibition of Rhizobium leguminosarum LpxC
[4] = molecular target: UDP-3-O-acyl-N-acetylglucosamine deacetylase (Rhizobium leguminosarum bv. trifolii (strain WSM1325), UniProt C6ARS9, S214G/W206Q); experiment: Inhibition of Rhizobium leguminosarum LpxC W206Q/S214G mutant
Procedure, shortened: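 Assays used 5 μM UDP-3-O-(R-3-hydroxymyristoyl)-N-acetylglucosamine substrate and varied inhibitor at constant 10% DMSO. An IC50 curve was fit to fractional activity (vi/vo), and Ki was derived with the Cheng–Prusoff relationship.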

UDP-3-O-acyl-N-acetylglucosamine deacetylase (Rhizobium leguminosarum bv. trifolii (strain WSM1325), UniProt C6ARS9, S214G/W206Q), sequence (C6ARS9 as listed by the source W206Q/S214G): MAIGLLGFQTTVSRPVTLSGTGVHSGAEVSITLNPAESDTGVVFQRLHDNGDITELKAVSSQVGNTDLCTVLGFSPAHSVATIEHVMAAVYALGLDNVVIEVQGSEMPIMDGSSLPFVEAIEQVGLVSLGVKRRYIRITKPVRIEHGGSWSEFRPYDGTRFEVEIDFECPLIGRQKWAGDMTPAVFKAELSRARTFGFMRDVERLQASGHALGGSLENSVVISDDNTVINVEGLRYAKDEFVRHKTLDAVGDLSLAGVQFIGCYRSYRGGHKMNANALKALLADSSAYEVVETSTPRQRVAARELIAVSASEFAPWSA
UDP-3-O-acyl-N-acetylglucosamine deacetylase (Escherichia coli K-12, UniProt P0A725, G210S/Q202W), sequence (P0A725 whole entry Q202W/G210S): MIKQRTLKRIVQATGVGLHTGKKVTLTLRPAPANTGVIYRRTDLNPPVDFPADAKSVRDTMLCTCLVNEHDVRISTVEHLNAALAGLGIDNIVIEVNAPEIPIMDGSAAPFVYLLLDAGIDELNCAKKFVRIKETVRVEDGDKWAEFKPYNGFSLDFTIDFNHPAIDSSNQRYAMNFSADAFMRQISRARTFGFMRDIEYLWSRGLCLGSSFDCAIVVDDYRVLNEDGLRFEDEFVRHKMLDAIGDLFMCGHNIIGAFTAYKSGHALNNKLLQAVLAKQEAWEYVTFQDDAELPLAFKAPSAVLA

CCCc1cc(C2=N[C@@H](C(=O)NO)CO2)cc(OC)c1OC showed a Ki [1] of 0.34 µM, a Ki [2] of 0.053 µM and a Ki [3] of 380 µM. For the same molecule, the Ki [4] was 110 µM.

With O=C(NO)[C@@H](Cc1ccc2ccccc2c1)NS(=O)(=O)c1ccc2ccccc2c1 the Ki [1] was 0.086 µM, the Ki [2] was 0.069 µM and the Ki [3] was 5.8 µM. The Ki [4] was 0.7 µM.
